In experiment [1] the test system is HepG2 cell line. The experiment in a line: Cytotoxic screening using MTT assay, HepG2. The class given is cell-based. Particulars: Homo sapiens, HepG2, 48 h, read-out: IC50 (μM) HepG2. On the technique in general: Tetrazolium assays rely on reduction of a dye to a coloured formazan, in cell work by metabolically active cells.
Experiment [2] relates to MCF-7 cell line. The experiment in a line: Cytotoxic screening using MTT assay, MCF-7. The format is cell-based. A digest of the protocol:
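MTT cytotoxicity read-out on MCF-7 cells; IC50 from a sigmoidal log-concentration curve; 5-fluorouracil run alongside as reference drug.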

The test system of experiment [3] is normal cell line GMSC. Nature of the experiment: Cytotoxic screening using MTT assay, normal cell line GMSC. The format is cell-based. The settings on record: read-out: IC50 (μM) GMSC.
Experiment [4] has as its system Ehrlich Ascites Carcinoma (EAC). The experiment in a line: In vivo anti-tumor activity in EAC-bearing mice. The settings on record: for percentage MST ratio (T/C%) / percentage increase in life span (ILS%): compared to EAC control; for percentage cell growth inhibition (CGI%) / tumor volume / total tumor cell count / packed cell volume (PCV%): day 18; for tumor volume: EAC control 19.5 mL; for total tumor cell count: EAC control 19.9; for packed cell volume (PCV%): EAC control 36.72%.

Where [5] appears, read: Homo sapiens, MCF7, 48 h, read-out: IC50 (μM) MCF-7, MTT assay, 48 h treatment.
Where [6] appears, read: read-out: IC50 (μM) MCF-7, MTT assay, 48 h treatment.

“And” between values parts separate entries of the source, which are not always exact repeats. Equal entries are not always repeated. Where two headings read alike, the source gives them in different places.

For the molecule `O=c1[nH]ncc2c1[nH]c1ccccc12` [Compound 2, 3,5-Dihydro-4H-pyridazino[4,5-b]indol-4-one], the IC50 (commonly the point on the concentration scale where inhibition reaches its midpoint) in experiment [1] was found to be 22.8 µM; in experiment [2] (setting [5]) it was 9.43 µM.
With `N#CCCn1ncc2c3ccccc3n(CCC#N)c2c1=O` [Compound 3, 3,3′-(4-oxo-3H-pyridazino[4,5-b]indole-3,5(4H)-diyl)dipropanenitrile], the IC50 in experiment [1] was above 50 µM.
Take `C=CCn1c2ccccc2c2cn[nH]c(=O)c21` [Compound 5, 5-Allyl-3,5-dihydro-4H-pyridazino[4,5-b]indol-4-one]: the IC50 in experiment [1], in experiment [3] (48 h) and in experiment [2] (setting [5]) was above 50 µM in each case.
Regarding `O=c1[nH]cc(F)c(=O)[nH]1` [Compound 5-FU, reference compound], the IC50 in experiment [3] (MTT assay, 48 h treatment, normal cell line) is above 50 µM. The IC50 in experiment [2] (setting [6]) turned out to be 6.98 µM. For the same molecule, in experiment [4] (EAC-bearing mice), the “percentage MST ratio (T/C%)” value is 166% and the “percentage increase in life span (ILS%)” value is reported as 66%. In experiment [4] (ascetic peritoneal fluid), the “percentage cell growth inhibition (CGI%)” value is 38.67%, the tumor volume turned out to be 12.6 mL, the “total tumor cell count” value is listed as 12.2 × 10^7 cells per mL and the “packed cell volume (PCV%)” value is listed as 23.78%.
Regarding `O=c1[nH]ncc2c3ccccc3n(Cc3ccccc3)c12` [Compound 6, 5-Benzyl-3,5-dihydro-4H-pyridazino[4,5-b]indol-4-one], the IC50 in experiment [3] (48 h) was above 50 µM; in experiment [2] (setting [5]), 29.5 µM.
With `C=CCn1ncc2c3ccccc3n(CC=C)c2c1=O` [Compound 8, 3,5-Diallyl-3,5-dihydro-4H-pyridazino[4,5-b]indol-4-one], the concentration for half-maximal inhibition (IC50) in experiment [2] (setting [5]) was 17 µM.
With `O=c1c2c(cnn1Cc1ccccc1)c1ccccc1n2Cc1ccccc1` [Compound 9, 3,5-Dibenzyl-3,5-dihydro-4H-pyridazino[4,5-b]indol-4-one], the IC50 in experiment [2] (setting [5]) is above 50 µM.
On to `CCOC(=O)Cn1c2ccccc2c2cn[nH]c(=O)c21` [Compound 10, Ethyl 2-(4-oxo-3,4-dihydro-5H-pyridazino[4,5-b]indol-5-yl)acetate], for which the results for the IC50 in experiment [1], in experiment [3] (48 h) and in experiment [2] (setting [5]) were 36.7 µM, above 50 µM and 12.4 µM, respectively.
The matching figures for `CCOC(=O)Cn1ncc2c3ccccc3n(CC(=O)OCC)c2c1=O` [Compound 11, Diethyl 2,2′-(4-oxo-3H-pyridazino[4,5-b]indole-3,5(4H)-diyl)diacetate]: 18.8 µM, above 50 µM and 9.07 µM.
On to `NNC(=O)Cn1c2ccccc2c2cn[nH]c(=O)c21` [Compound 12, 2-(4-Oxo-3,4-dihydro-5H-pyridazino[4,5-b]indol-5-yl)acetohydrazide], for which the IC50 in experiment [1] came out at 12.8 µM. Further, the IC50 in experiment [3] (48 h) is above 50 µM. For the same molecule, the IC50 in experiment [2] (setting [5]) was 4.24 µM. In experiment [2] (setting [6]), the IC50 turned out to be 4.25 µM. In experiment [4] (EAC-bearing mice), the “percentage MST ratio (T/C%)” value is on record as 172% and the “percentage increase in life span (ILS%)” value was 72%. For the same molecule, the “percentage increase in body weight (IBW%)” value in experiment [4] (EAC-bearing mice, untreated EAC control 43.65%) is 19.27% and 15.56%. Also, in experiment [4] (ascetic peritoneal fluid), the “percentage cell growth inhibition (CGI%)” value amounted to 50.74%, the tumor volume turned out to be 11.9 mL, the “total tumor cell count” value is listed as 9.8 × 10^7 cells per mL and the “packed cell volume (PCV%)” value amounted to 19.32%. Moreover, the “percentage of viable cells” value in experiment [4] (ascetic peritoneal fluid, day 18, trypan blue exclusion, EAC control 91.9%) worked out at 59.6%.

The values above are taken from article PMC9054070 (RSC Advances, 2020).
